Molecules are shown by their SMILES. Calls of active or inactive are those of the source. The rule behind the calls is not given here. Some results are limits rather than exact numbers.

Data set [1] is described as follows: Tmax in C57BL/6 mouse at 20 mg/kg, sc administered as single dose measured upto 24 hrs by LC-MS/MS analysis. Particulars: in vivo. The class given is ADME, organism-based. The gist of the method: (§1)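 Male C57BL/6 mice, single dose: IV 5 mg/kg in 85% saline/10% Solutol HS15/5% DMSO; SC 20 mg/kg in same vehicle; PO 20 mg/kg in 1% methylcellulose in water. About 110 µL blood taken into K2EDTA by retro-orbital puncture (terminal bleed by cardiac puncture under isoflurane) at 0.033–24 h. Plasma spun at 2000 g, 5 min, 4 °C, stored near −70 °C; n = 3 per route.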

Data set [2] deals with Tyrosine-protein kinase ABL1 (Homo sapiens, UniProt P00519). Put plainly: Inhibition of recombinant human N-terminal His-tagged Abl (2 to 1130 residues) expressed in baculovirus expression system using FAM-labelled P2 peptide as substrate preincubated for 10 mins followed by substrate addition and measured after 1 hr in presence of ATP by fluorescence assay.
Data set [3] has as its target Platelet-derived growth factor receptor beta (Homo sapiens, UniProt P09619). Put plainly: Inhibition of recombinant human N-terminal GST-tagged PDGFRbeta cytoplasmic domain (557 to 1106 residues) expressed in baculovirus expression system using FAM-labelled P22 peptide as substrate preincubated for 10 mins followed by substrate addition and measured after 1 hr in presence of ATP by fluorescence assay.

For data set [4], the target named is Proto-oncogene tyrosine-protein kinase Src (Homo sapiens, UniProt P12931). Put plainly: Inhibition of recombinant human full-length N-terminal GST-tagged SRC (1 to 536 residues) expressed in baculovirus expression system using FAM-labelled P4 peptide as substrate preincubated for 10 mins followed by substrate addition and measured after 1 hr in presence of ATP by fluorescence assay.

Data set [5] addresses Proprotein convertase subtilisin/kexin type 9 (Homo sapiens) (UniProt Q8NBP7). As to the kind of experiment: Binding affinity to biotinylated recombinant human PCSK9 at 0.2 to 0.4 uM incubated for 2 mins followed by further incubation for 10 mins by biolayer interferometry. The method, boiled down:
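Biolayer interferometry: biotinylated PCSK9 (27 µg/mL) loaded onto a Super Streptavidin biosensor and blocked with biocytin. Compound (0.2–25.6 µM) associated for 2 min, then dissociated for 10 min. Background signal subtracted to remove non-specific binding.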

Data set [6] has as its system PCSK9/LDLR (Homo sapiens), Q8NBP7+P01130 [D374Y]. Put plainly: Inhibition of PCSK9 D374Y mutant (unknown origin) and LDLR protein-protein interaction expressed in human PBMCs assessed as increase in LDLR expression on lymphocyte surface at 1 to 10 uM measured after 4 hrs by flow cytometry analysis. The gist of the method: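 PBMCs from healthy donors, frozen and then thawed, plated at 2 × 10^5 per well in RPMI with 10 mM HEPES, 1 mM pyruvate and 0.5% FCS for 2 h at 37 °C. Treated 4 h with or without 600 ng/mL PCSK9-D374Y plus compound. Cells stained 20 min at room temperature with APC-conjugated anti-LDLR; at least 5 × 10^3 gated lymphocytes read by flow cytometry. Values as % of PCSK9-free vehicle; triplicates, t test.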
(A flow cytometer gives signals particle by particle.)

The nature of data set [7]: Clearance in CD1 mouse at 0.4 mg/kg, iv administered as cassette dose measured upto 24 hrs by LC-MS/MS analysis. Particulars: in vivo. The class given is ADME, organism-based. The gist of the method:
(§2)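 Male CD1 mice (second cassette 28–29 g, 7–8 weeks) given one IV 5-in-1 cassette at 0.4 mg/kg per compound in 5% DMAC/5% Solutol HS15/90% saline. Blood (~20 µL) into K2EDTA from the facial vein at 0.083–24 h, terminal bleed by cardiac puncture under isoflurane. Blood diluted with deionised water, stored at −80 °C, analysed by positive-ESI mass spectrometry.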

A short description of data set [8]: Terminal half life in CD1 mouse at 0.4 mg/kg, iv administered as cassette dose measured upto 24 hrs by LC-MS/MS analysis. Particulars: in vivo, read-out: beta t1/2 (converted). Type of data set: ADME, organism-based. The method, boiled down:
as §2

Data set [9] can be described thus: Volume of distribution at steady state in C57BL/6 mouse at 5 mg/kg, iv administered as single dose measured upto 24 hrs by LC-MS/MS analysis. The class given is ADME, organism-based. Particulars: in vivo, read-out: Vdss. The method, boiled down:
as §1

Data set [10] is described as follows: Terminal half life in C57BL/6 mouse at 20 mg/kg, sc administered as single dose measured upto 24 hrs by LC-MS/MS analysis. Particulars: in vivo, read-out: beta t1/2 (converted). Type of data set: ADME, organism-based. The gist of the method:
as §1

Data set [11] is described as follows: Terminal half life in C57BL/6 mouse at 5 mg/kg, iv administered as single dose measured upto 24 hrs by LC-MS/MS analysis. Particulars: in vivo, read-out: beta t1/2 (converted). The class given is ADME, organism-based. The gist of the method:
as §1

Data set [12] is described as follows: AUClast in C57BL/6 mouse at 20 mg/kg, sc administered as single dose measured upto 24 hrs by LC-MS/MS analysis. The class given is ADME, organism-based. Particulars: in vivo. More on the design: dose 20 mg/kg, time < 24 hr, route subcutaneous. The gist of the method: as §1
Data set [13] in a line: AUClast in C57BL/6 mouse at 5 mg/kg, iv administered as single dose measured upto 24 hrs by LC-MS/MS analysis. More on the design: dose 5 mg/kg, time < 24 hr, route intravenous. Particulars: in vivo. Type of data set: ADME, organism-based. The gist of the method: as §1
Data set [14] in a line: AUCinfinity in C57BL/6 mouse at 20 mg/kg, sc administered as single dose measured upto 24 hrs by LC-MS/MS analysis. More on the design: dose 20 mg/kg, time infinity, route subcutaneous. Particulars: in vivo. Type of data set: ADME, organism-based. The method, boiled down: as §1
The nature of data set [15]: Oral bioavailability in C57BL/6 mouse at 20 mg/kg administered as single dose measured upto 24 hrs by LC-MS/MS analysis. The class given is ADME, organism-based. Particulars: in vivo. The method, boiled down:
as §1

Data set [16] deals with Mus musculus. Put plainly: Effect on total triglyceride level in C57BL/6 mouse at 3.28 to 16.4 mg/kg/day, sc administered daily for 14 days and measured on day 15 by colorimetric method. The class given is ADME, organism-based. Particulars: in vivo, 336 h. The method, boiled down:
(§3)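 Female C57BL/6 wild-type or PCSK9−/− mice (8–16 weeks), acclimatised 7 days, 5 per group, dosed SC daily for 14 days at 3.28 or 16.4 mg/kg/day in 5% DMSO/95% saline, or vehicle alone. Blood taken into EDTA on days 0, 5, 10 and 15; plasma from 2500 g spin, stored at −20 °C. Total cholesterol and triglycerides read by colorimetric kits, PCSK9 by mouse ELISA; unpaired two-tailed t test against vehicle.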

Data set [17] relates to Mus musculus. Put plainly: Antihyperlipidemic activity in PCSK9 knockout C57BL/6 mouse assessed as decrease in total cholesterol level at 16.4 mg/kg/day, sc administered daily for 14 days and measured on day 15 by colorimetric method. Type of data set: functional, organism-based. The gist of the method: as §3
The test system of data set [18] is Mus musculus. Put plainly: Up regulation of PCSK9 expression in C57BL/6 mouse at 16.4 mg/kg/day, sc administered daily for 10 days measured post last dose by ELISA. Type of data set: functional, organism-based. Particulars: in the assay text read “for 14 days” for “for 10 days”. The method, boiled down:
as §3

For data set [19], the system named is PCSK9/LDLR (Homo sapiens), Q8NBP7+P01130 [D374Y]. As to the kind of experiment: Inhibition of PCSK9 D374Y mutant (unknown origin) and LDLR protein-protein interaction in human HepG2 cells assessed as increase in Bodipy FL-labelled LDL uptake preincubated for 16 hrs followed by Bodipy FL-labelled LDL addition and measured after 4 hrs by fluorescence assay. The class given is cell-based. The method, boiled down: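 HepG2 cells seeded at 2 × 10^5 cells/mL and attached overnight, then incubated 16 h with PCSK9-D374Y (2 μg/mL) plus compound (0.1 or 1 µM). Medium replaced with 10 μg/mL Bodipy FL LDL for 4 h. Cells washed with warm PBS; fluorescence read at ex 485/em 530 nm. Mean ± S.D.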

A short description of data set [20]: Toxicity in C57BL/6 mouse assessed as change in behavior at 3.28 to 16.4 mg/kg/day, sc administered daily for 14 days. Particulars: in vivo, 336 h. The class given is organism-based.

Platelet-derived growth factor receptor beta, sequence (P09619 whole entry, the tested form may be a part): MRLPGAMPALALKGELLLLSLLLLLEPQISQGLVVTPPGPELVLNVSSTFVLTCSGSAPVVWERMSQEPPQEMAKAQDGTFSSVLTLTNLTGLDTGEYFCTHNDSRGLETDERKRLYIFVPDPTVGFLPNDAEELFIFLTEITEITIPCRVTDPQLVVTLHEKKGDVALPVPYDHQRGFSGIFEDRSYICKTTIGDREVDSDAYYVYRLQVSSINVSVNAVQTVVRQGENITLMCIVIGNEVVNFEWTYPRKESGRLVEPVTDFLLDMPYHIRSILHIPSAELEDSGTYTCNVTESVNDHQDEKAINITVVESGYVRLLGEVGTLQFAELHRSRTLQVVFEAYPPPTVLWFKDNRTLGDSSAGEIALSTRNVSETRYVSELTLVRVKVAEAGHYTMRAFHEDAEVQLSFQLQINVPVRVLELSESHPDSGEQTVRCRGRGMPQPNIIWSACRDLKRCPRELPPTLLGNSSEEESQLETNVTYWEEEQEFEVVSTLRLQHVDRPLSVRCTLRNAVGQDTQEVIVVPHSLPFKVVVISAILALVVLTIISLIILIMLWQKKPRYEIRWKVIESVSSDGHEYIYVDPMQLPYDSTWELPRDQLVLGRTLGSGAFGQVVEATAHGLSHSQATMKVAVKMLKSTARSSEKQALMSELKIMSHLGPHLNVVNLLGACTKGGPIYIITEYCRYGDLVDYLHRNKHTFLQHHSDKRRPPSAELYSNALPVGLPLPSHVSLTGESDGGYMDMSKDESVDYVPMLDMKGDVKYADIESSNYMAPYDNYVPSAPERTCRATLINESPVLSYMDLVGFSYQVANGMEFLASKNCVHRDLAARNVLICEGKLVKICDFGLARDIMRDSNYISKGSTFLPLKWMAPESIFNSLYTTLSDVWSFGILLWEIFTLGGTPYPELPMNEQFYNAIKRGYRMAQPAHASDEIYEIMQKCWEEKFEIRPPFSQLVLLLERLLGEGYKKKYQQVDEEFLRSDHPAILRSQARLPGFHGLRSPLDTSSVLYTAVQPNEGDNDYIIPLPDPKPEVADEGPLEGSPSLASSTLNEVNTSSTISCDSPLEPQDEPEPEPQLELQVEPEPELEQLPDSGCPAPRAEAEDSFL
Proprotein convertase subtilisin/kexin type 9 (Homo sapiens), sequence (Q8NBP7 31-152 limits assumed): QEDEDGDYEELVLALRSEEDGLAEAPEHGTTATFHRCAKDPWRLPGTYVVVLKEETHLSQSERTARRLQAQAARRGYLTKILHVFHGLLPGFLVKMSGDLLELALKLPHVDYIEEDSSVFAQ
Proprotein convertase subtilisin/kexin type 9 (Homo sapiens), sequence (Q8NBP7 153-692 limits assumed): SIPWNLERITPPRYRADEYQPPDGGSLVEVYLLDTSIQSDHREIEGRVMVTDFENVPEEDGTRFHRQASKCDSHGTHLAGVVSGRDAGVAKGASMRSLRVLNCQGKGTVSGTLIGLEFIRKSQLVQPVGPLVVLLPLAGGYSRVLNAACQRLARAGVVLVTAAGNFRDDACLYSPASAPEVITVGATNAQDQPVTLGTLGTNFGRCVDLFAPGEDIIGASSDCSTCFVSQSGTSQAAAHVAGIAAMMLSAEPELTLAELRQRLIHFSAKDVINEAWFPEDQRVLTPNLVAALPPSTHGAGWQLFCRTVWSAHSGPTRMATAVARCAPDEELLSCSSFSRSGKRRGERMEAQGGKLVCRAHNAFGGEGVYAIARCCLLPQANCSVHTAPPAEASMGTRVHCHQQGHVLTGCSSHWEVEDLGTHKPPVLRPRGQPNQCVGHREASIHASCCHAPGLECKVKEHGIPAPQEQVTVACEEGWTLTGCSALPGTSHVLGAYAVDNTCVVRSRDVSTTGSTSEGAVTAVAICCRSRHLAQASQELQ
Proto-oncogene tyrosine-protein kinase Src, sequence (P12931 2-536 limits assumed): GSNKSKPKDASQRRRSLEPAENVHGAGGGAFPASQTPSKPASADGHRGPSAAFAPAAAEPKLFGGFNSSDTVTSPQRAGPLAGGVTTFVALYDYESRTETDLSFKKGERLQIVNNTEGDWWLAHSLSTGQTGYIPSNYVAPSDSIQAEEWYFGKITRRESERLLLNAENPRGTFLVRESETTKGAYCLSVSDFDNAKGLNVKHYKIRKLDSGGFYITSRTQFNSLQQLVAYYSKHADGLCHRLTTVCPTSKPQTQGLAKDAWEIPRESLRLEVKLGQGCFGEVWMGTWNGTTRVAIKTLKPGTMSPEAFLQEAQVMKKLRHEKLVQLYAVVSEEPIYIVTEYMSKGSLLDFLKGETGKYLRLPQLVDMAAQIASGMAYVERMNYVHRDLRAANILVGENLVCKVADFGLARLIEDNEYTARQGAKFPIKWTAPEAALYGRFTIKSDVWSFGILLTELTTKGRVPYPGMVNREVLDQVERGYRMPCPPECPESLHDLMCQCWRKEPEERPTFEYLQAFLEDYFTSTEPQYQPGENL
Tyrosine-protein kinase ABL1, sequence (P00519 whole entry, the tested form may be a part): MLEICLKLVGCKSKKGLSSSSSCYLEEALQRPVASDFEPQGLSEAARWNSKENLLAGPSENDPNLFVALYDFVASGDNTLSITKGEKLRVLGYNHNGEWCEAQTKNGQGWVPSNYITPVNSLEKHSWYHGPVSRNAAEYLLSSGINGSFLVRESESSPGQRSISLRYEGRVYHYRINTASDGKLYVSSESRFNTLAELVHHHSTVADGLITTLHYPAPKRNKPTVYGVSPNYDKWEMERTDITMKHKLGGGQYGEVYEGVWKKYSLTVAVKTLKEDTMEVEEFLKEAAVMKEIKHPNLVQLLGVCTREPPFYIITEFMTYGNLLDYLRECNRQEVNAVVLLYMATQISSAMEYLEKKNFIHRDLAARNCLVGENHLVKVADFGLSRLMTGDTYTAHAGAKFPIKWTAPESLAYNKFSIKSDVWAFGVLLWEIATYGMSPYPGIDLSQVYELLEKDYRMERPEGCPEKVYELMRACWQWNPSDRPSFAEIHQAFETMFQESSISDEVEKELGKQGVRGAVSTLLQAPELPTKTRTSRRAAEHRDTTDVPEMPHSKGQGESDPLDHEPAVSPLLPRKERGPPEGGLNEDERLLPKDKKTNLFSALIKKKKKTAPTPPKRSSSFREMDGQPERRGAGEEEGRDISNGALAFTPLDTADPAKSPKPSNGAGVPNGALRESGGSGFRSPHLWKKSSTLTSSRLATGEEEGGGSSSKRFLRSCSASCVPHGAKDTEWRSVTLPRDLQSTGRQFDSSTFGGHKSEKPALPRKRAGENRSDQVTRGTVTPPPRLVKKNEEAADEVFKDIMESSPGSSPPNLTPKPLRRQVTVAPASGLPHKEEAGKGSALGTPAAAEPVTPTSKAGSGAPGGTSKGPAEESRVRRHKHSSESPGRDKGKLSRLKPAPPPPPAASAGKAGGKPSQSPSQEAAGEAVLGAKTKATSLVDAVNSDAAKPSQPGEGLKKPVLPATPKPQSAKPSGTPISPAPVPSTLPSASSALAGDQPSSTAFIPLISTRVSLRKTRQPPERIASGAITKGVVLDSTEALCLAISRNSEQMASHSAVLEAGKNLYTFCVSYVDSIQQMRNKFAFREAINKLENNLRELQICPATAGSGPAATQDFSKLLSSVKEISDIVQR

In the case of `Cc1cn(-c2cc(CN3CCC[C@H](N)C3)cc(NC(=O)c3ccc(C)c(Oc4ccccc4)c3)c2)cn1`, in [1], the time of peak concentration (Tmax) (as a rule, the time at which the peak concentration occurs) was 1 h. The IC50 in data set [2], in data set [3] and in [4] was > 10 µM throughout. Besides, the outcome in [5] and in data set [17] was inactive. Further, the inhibition result in [6] was “Active”. Moreover, the clearance (as a rule, the volume of plasma or blood freed of the substance per unit of time) in data set [7] is 5 mL/min/kg. In addition, the half-life in [8] was 25.7 h; in data set [10], 5.47 h; in [11], 9.86 h. Moreover, the Vd in [9] is 3.87 L/kg. Besides, the figures for the AUC(0-t) at 24 h in data set [12] and in data set [13] were 16100 ng·h/mL and 4380 ng·h/mL, respectively. The AUC(0-inf) (in general, total exposure, with the tail of the curve extrapolated) in data set [14] was 16800 ng·h/mL. Besides, the bioavailability (commonly dose-corrected exposure relative to a reference, in per cent) in data set [15] was determined as 0.527%. The Activity entry in data set [16] and in data set [20] was “Non-Toxic” throughout. Further, the outcome in data set [18] was Active. Also, the inhibition result in data set [19] is “Dose-dependent effect”.
